Assay results published in ChEMBL document CHEMBL1123855, “Synthesis of glycopyranosylphosphonate analogues of certain natural nucleoside diphosphate sugars as potential inhibitors of glycosyltransferases” (J Med Chem, 1987).
Active and inactive are the calls of the source. No cut-off for these calls is given here.

Experiments:
CCRF-CEM [1] = experiment: In vitro antitumor activity was evaluated against human T-lymphoblastic leukemia cell lines; no = No activity; format: functional, cell-based
L1210 = experiment: In vitro antitumor activity was evaluated against L1210 leukemia cell lines; No activity; format: functional, cell-based; conditions: Mus musculus
Vero [2] = experiment: In vitro antiviral activity was evaluated against vero cell lines infected with Parainfluenza virus type 3; non toxic at concentrations as high as 50000 uM; format: functional, cell-based; conditions: Chlorocebus sabaeus
Vero [3] = experiment: In vitro antiviral activity was evaluated against vero cell lines infected with adenovirus type 2; non toxic at concentrations as high as 50000 uM; format: functional, cell-based; conditions: Chlorocebus sabaeus
Vero [4] = experiment: In vitro antiviral activity was evaluated against vero cell lines infected with herpes simplex virus type-2; non toxic at concentrations as high as 50000 uM; format: functional, cell-based; conditions: Chlorocebus sabaeus
WIL2 [5] = experiment: In vitro antitumor activity was evaluated against human B-lymphoblastic leukemia cell lines; no = No activity; format: functional, cell-based
Vero [6] = experiment: In vitro antiviral activity was evaluated against vero cell lines infected with influenza virus; Slightly active at concentrations as high as 50000 uM; format: functional, cell-based; conditions: Chlorocebus sabaeus
Vero [7] = experiment: In vitro antiviral activity was evaluated against vero cell lines infected with rhino virus; non toxic at concentrations as high as 50000 uM; format: functional, cell-based; conditions: Chlorocebus sabaeus
Vero [8] = experiment: In vitro antiviral activity was evaluated against vero cell lines infected with visna virus; non toxic at concentrations as high as 50000 uM; format: functional, cell-based; conditions: Chlorocebus sabaeus
[9] = molecular target: N-acetyllactosaminide alpha-1,3-galactosyltransferase (Mus musculus) (UniProt P23336); experiment: Inhibition of galactosyltransferase activity secreted by L1210 leukemia cells grown in mouse peritoneal ascites at 20 ug/mL (35 uM); format: cell-based
N-acetyllactosaminide alpha-1,3-galactosyltransferase (Mus musculus), sequence (P23336 whole entry): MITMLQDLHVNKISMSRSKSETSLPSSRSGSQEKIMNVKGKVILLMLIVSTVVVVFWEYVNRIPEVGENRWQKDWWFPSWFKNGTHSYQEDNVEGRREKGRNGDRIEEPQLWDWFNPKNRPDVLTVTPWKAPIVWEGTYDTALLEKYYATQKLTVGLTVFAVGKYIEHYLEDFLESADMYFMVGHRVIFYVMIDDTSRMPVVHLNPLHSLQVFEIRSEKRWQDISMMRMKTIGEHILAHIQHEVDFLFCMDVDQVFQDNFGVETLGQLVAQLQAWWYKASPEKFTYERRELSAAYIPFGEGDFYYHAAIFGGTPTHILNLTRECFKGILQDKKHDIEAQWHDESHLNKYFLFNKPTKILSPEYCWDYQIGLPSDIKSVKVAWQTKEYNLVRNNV
Summary of the method: (§1)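 Galactosyltransferase from cell-free ascites fluid of DBA/2J mice implanted 5-7 days earlier with 10^5 L1210 cells, cells removed by centrifugation. Medium: ovalbumin 1 mg/mL acceptor, 0.1 M cacodylate pH 7.0, 10 mM MnCl2, 2 mM AMP, inhibitor 20 or 50 ug/mL, UDP-galactose varied 1-80 uM plus UDP-[3H]galactose. 30 min, 37 °C. Stopped with PTA/HCl; washed precipitate scintillation-counted. Duplicates.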

[10] = molecular target: N-acetyllactosaminide alpha-1,3-galactosyltransferase (Mus musculus) (UniProt P23336); experiment: Inhibition of galactosyltransferase activity secreted by L1210 leukemia cells grown in mouse peritoneal ascites at 50 ug/mL (89 uM); format: cell-based; summary of the method: as §1
CCRF-CEM [11] = experiment: In vitro antitumor activity was evaluated against human T-lymphoblastic leukemia cell lines; Slight activity; format: functional, cell-based
WIL2 [12] = experiment: In vitro antitumor activity was evaluated against human B-lymphoblastic leukemia cell lines; Slight activity; format: functional, cell-based

## O=P(O)(O)[C@H]1O[C@@H](CO)[C@@H](O)[C@H](O)[C@@H]1O
CCRF-CEM [1]
  Cytotoxiciy: No activity
L1210
  Cytotoxiciy: No activity
Vero [2]
  Activity: inactive
Vero [3]
  Activity: inactive
Vero [4]
  Activity: inactive
WIL2 [5]
  Cytotoxiciy: No activity
Vero [6]
  Activity: inactive
Vero [7]
  Activity: Slightly active
Vero [8]
  Activity: inactive

## O=P(O)(O)[C@H]1O[C@@H](CO)[C@H](O)[C@H](O)[C@@H]1O (stereo in doubt; 17)
CCRF-CEM [1]
  Cytotoxiciy: No activity
L1210
  Cytotoxiciy: No activity
Vero [2]
  Activity: inactive
Vero [3]
  Activity: inactive
Vero [4]
  Activity: inactive
WIL2 [5]
  Cytotoxiciy: No activity
Vero [7]
  Activity: inactive
Vero [8]
  Activity: inactive

## O=c1ccn(C2O[C@H](COP(=O)(O)OP(=O)(O)C3O[C@H](CO)[C@@H](O)[C@H](O)[C@H]3O)[C@@H](O)[C@H]2O)c(=O)[nH]1 (stereo partly drawn)
[9]
  inhibition: 50%
[10]
  inhibition: 58%

## O=P(O)(O)[C@H]1O[C@@H](CO)[C@H](O)[C@H](O)[C@@H]1O (stereo in doubt; 19)
CCRF-CEM [1]
  Cytotoxiciy: No activity
L1210
  Cytotoxiciy: No activity
Vero [2]
  Activity: inactive
Vero [3]
  Activity: inactive
Vero [4]
  Activity: inactive
WIL2 [5]
  Cytotoxiciy: No activity
Vero [7]
  Activity: inactive
Vero [8]
  Activity: inactive

## Nc1ncnc2c1ncn2C1O[C@H](COP(=O)(O)OP(=O)(O)C2O[C@H](CO)[C@@H](O)[C@H](O)[C@H]2O)[C@@H](O)[C@H]1O (stereo partly drawn)
CCRF-CEM [11]
  Cytotoxiciy: Weak activity
L1210
  Cytotoxiciy: No activity
Vero [2]
  Activity: inactive
Vero [3]
  Activity: inactive
Vero [4]
  Activity: inactive
WIL2 [12]
  Cytotoxiciy: Weak activity
Vero [7]
  Activity: inactive
Vero [8]
  Activity: inactive

## CC(=O)OP(=O)(O)C1OC(COCc2ccccc2)C(OCc2ccccc2)C(OCc2ccccc2)C1OCc1ccccc1 (stereo not drawn)
CCRF-CEM [1]
  Cytotoxiciy: No activity
L1210
  Cytotoxiciy: No activity
Vero [2]
  Activity: inactive
Vero [3]
  Activity: inactive
Vero [4]
  Activity: inactive
WIL2 [5]
  Cytotoxiciy: No activity
Vero [7]
  Activity: inactive
Vero [8]
  Activity: inactive
